From ChEMBL document CHEMBL2311419, “Discovery of coumarin-dihydropyridine hybrids as bone anabolic agents” (J Med Chem, 2013) come the findings set out here.

The species entered for data set [1] is Mus musculus. Description: Stimulation of alkaline phosphatase activity in mouse calvarial osteoblasts assessed as concentration required for maximum activity after 48 hrs by spectrophotometric analysis. A digest of the protocol:
(§1)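 Calvarial osteoblasts were exposed to compounds over 1 pM to 1 µM. ALP activity was read spectrophotometrically as optical density at 405 nm. Results were expressed as % ALP activity, with EC50 and Emax derived from the concentration series.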

In data set [2] the test system is Calvarial osteoblast. Description: Induction of proliferation of mouse calvarial osteoblasts at 1 pM to 1 uM after 48 hrs. The format is functional, cell-based.
In data set [3] the test system is Calvarial osteoblast. Put plainly: Induction of osteoblastogenesis in mouse calvarial osteoblasts assessed as increase in COL1 expression at 100 pM to 10 nM by Western blotting analysis. Format: functional, cell-based.
Data set [4] concerns Calvarial osteoblast. Put plainly: Induction of osteoblastogenesis in mouse calvarial osteoblasts assessed as increase in BMP2 expression at 100 pM to 10 nM by Western blotting analysis. The format is functional, cell-based. (In general: Immunoblotting shows a protein as a band on a membrane.)
Data set [5] deals with Calvarial osteoblast. Put plainly: Induction of osteoblastogenesis in mouse calvarial osteoblasts assessed as increase in expression of osteocalcin gene at 100 pM by qPCR analysis relative to control. Format: functional, cell-based. A general note: Quantitative PCR measures a nucleic acid by following its amplification.
The subject of data set [6] is Calvarial osteoblast. Put plainly: Induction of osteoblastogenesis in mouse calvarial osteoblasts assessed as increase in expression of ALP gene at 100 pM to 10 nM by qPCR analysis relative to control. The format is functional.
For data set [7], the system named is Calvarial osteoblast. Description: Induction of osteoblastogenesis in mouse calvarial osteoblasts assessed as increase in expression of osteocalcin gene at 100 pM to 10 nM by qPCR analysis relative to control. The format is functional.
The species named for data set [8] is Mus musculus. Put plainly: Stimulation of alkaline phosphatase activity in mouse calvarial osteoblasts at 1 pM to 1 uM after 48 hrs by spectrophotometric analysis. A digest of the protocol:
as §1

Data set [9] relates to Calvarial osteoblast. Put plainly: Induction of osteoblastogenesis in mouse calvarial osteoblasts assessed as increase in expression of ALP gene at 100 pM by qPCR analysis relative to control. Format: functional, cell-based.
For data set [10], the system named is Calvarial osteoblast. Description: Induction of osteoblastogenesis in mouse calvarial osteoblasts assessed as increase in expression of BMP2 gene at 100 pM by qPCR analysis relative to control. Format: functional, cell-based.
Data set [11] has as its system Calvarial osteoblast. Put plainly: Induction of osteoblastogenesis in mouse calvarial osteoblasts assessed as increase in RUNX2 expression at 100 pM to 10 nM by Western blotting analysis. Format: functional, cell-based.
Data set [12] relates to Calvarial osteoblast. Description: Induction of osteoblastogenesis in mouse calvarial osteoblasts assessed as increase in expression of COL1 gene at 100 pM to 10 nM by qPCR analysis relative to control. Format: functional.
The test system of data set [13] is Calvarial osteoblast. Put plainly: Induction of osteoblastogenesis in mouse calvarial osteoblasts assessed as increase in expression of COL1 gene at 100 pM by qPCR analysis relative to control. The format is functional, cell-based.
For data set [14], the system named is Calvarial osteoblast. Put plainly: Induction of mineralization in mouse calvarial osteoblasts assessed as increase of mineralized nodules formation measuring concentration required for maximum activity after 21 days by alizarin red-S staining based spectrophotometric analysis. Format: functional.
Data set [15] relates to Calvarial osteoblast. Put plainly: Induction of osteoblastogenesis in mouse calvarial osteoblasts assessed as increase in expression of RUNX2 gene at 100 pM to 10 nM by qPCR analysis relative to control. Format: functional.
The nature of data set [16]: Cytotoxicity against mouse calvarial osteoblasts assessed as cell viability at 1 pM to 1 uM after 48 hrs by MTT assay. Format: cell-based. Conditions: calvarial osteoblast. (Formazan colour is commonly taken as a measure of viable cells.)
Data set [17] can be described thus: Stimulation of alkaline phosphatase activity in mouse calvarial osteoblasts after 48 hrs by spectrophotometric analysis. A digest of the protocol:
as §1

The subject of data set [18] is Calvarial osteoblast. Put plainly: Induction of osteoblastogenesis in mouse calvarial osteoblasts assessed as increase in expression of RUNX2 gene at 100 pM by qPCR analysis relative to control. Format: functional, cell-based.
The species entered for data set [19] is Mus musculus. Put plainly: Stimulation of alkaline phosphatase activity in mouse calvarial osteoblasts at 1 pM to 1 uM after 48 hrs by spectrophotometric analysis relative to nifedipine.
In data set [20] the test system is Calvarial osteoblast. Put plainly: Induction of osteoblastogenesis in mouse calvarial osteoblasts assessed as increase in expression of BMP2 gene at 100 pM to 10 nM by qPCR analysis relative to control. Format: functional.

The EC50 is the concentration at which the effect is half-maximal. A higher EC50 goes with a less potent agent.

Active and inactive are the calls of the source. No cut-off for these calls is given here.

As to `CCOC(=O)C1=C(C)NC(C)=C(C(=O)OCC)C1c1cc(C(C)(C)C)c2oc(=O)c(C(=O)OC)cc2c1`, the Concentration giving maximum ALP activity in the data set filed under Mus musculus [1] turned out to be 100 pM. Moreover, the outcome with Calvarial osteoblast [2], with Calvarial osteoblast [3], in the data set on Calvarial osteoblast [4], in the data set with Calvarial osteoblast [5], in the data set on Calvarial osteoblast [9] and in the data set on Calvarial osteoblast [10] was Active. Besides, the result with Calvarial osteoblast [11], in the data set on Calvarial osteoblast [13] and in the data set on Calvarial osteoblast [18] was Active. Besides, the “fold change (FC)” value with Calvarial osteoblast [6], with Calvarial osteoblast [7], in the data set with Calvarial osteoblast [12], in the data set on Calvarial osteoblast [15] and with Calvarial osteoblast [20] was 1.5 in each case. Moreover, the Activity in the data set filed under Mus musculus [8] is 70%; in [16], “Non-toxic”; in the data set filed under Mus musculus [19], 28%. Besides, the “Concentration for maximum mineralization” value in the data set on Calvarial osteoblast [14] amounted to 100 pM. This compound had an EC50 in data set [17] of 1100 nM.
